In ChEMBL document CHEMBL1123506, “Unsaturated heterocyclic amines as potent time-dependent inhibitors of dopamine beta-hydroxylase” (J Med Chem, 1986):

Key:
[1] = tested on: Rattus norvegicus; test: Compound was evaluated for the antihypertensive activity against DBH in conscious spontaneously hypertensive rats at the 30 doses (mg/Kg ip) after 43h.; assay type: functional
How it was run: (§1)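 Conscious spontaneously hypertensive rats dosed intraperitoneally at 10, 30 or 100 mg/kg, n = 4–6 per group. Read-out is maximal change in mean arterial blood pressure (mmHg, mean ± SD), with duration of response in hours.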

[2] = target: T1, Dopamine beta-hydroxylase (Bos taurus) (UniProt P15101); test: Compound was determined for the kinetic constant against Dopamine beta hydroxylase purified from beef adrenals, catalytic constant (kcat)
T1 sequence (whole entry): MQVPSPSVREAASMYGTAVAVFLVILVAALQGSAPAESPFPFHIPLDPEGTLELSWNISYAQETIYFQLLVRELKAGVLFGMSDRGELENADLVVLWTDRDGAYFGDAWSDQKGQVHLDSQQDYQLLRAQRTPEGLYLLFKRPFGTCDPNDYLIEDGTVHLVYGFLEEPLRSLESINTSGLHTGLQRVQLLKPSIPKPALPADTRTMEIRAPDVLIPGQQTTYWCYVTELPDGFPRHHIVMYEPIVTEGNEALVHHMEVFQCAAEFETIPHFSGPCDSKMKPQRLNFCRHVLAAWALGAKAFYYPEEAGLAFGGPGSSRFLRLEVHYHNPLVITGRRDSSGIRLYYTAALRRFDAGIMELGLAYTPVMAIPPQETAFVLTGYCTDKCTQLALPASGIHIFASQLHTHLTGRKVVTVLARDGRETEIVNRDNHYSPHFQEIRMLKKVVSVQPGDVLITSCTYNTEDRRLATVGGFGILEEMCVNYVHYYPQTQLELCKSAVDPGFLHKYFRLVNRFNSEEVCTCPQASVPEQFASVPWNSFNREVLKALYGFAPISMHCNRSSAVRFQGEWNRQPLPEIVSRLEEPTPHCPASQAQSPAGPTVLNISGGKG
How it was run: (§2)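 Bovine adrenal DBH, purified to homogeneity. Aliquots withdrawn at timed intervals and diluted into assay medium with 1 mM tyramine. Residual activity measured as octopamine formed, by reverse-phase HPLC with fluorescence detection. KI and kcat from Kitz–Wilson plot of t1/2 versus 1/I; kcat/KI calculated.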

[3] = tested on: Rattus norvegicus; test: Compound was evaluated for the antihypertensive activity against DBH in conscious spontaneously hypertensive rats at the 100 doses (mg/Kg ip) after 70h.; assay type: functional; how it was run: as §1
[4] = The ratio of Kinetic constant K cat / Ki of Dopamine Beta-hydroxylase inhibitor.; how it was run: as §2
[5] = target: T2, Dopamine beta-hydroxylase (Bos taurus, UniProt P15101); test: Compound was determined for the kinetic constant against Dopamine beta hydroxylase purified from beef adrenals, inhibitory constant (Ki); how it was run: as §2
T2 sequence (P15101 whole entry): T1 sequence (whole entry)

[6] = tested on: Rattus norvegicus; test: Compound was evaluated for the antihypertensive activity against DBH in conscious spontaneously hypertensive rats at the 10 doses (mg/Kg ip) after 1h.; assay type: functional; how it was run: as §1
[7] = tested on: Rattus norvegicus; test: Compound was evaluated for the antihypertensive activity against DBH in conscious spontaneously hypertensive rats at the 30 doses (mg/Kg ip) after >1h. (MBP= mean arterial blood pressure); assay type: functional, Artery; how it was run: as §1
[8] = tested on: Rattus norvegicus; test: Compound was evaluated for the antihypertensive activity against DBH in conscious spontaneously hypertensive rats at the 100 doses (mg/Kg ip). (MBP= mean arterial blood pressure)
[9] = tested on: Rattus norvegicus; test: Compound was evaluated for the antihypertensive activity against DBH in conscious spontaneously hypertensive rats at the 30 doses (mg/Kg i.p.) after 3hr.; assay type: functional
How it was run: (§3)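 Conscious spontaneously hypertensive rats received a single intraperitoneal dose; the paper's dose levels were 10, 30 and 100 mg/kg. Mean arterial blood pressure was monitored. Values are the maximal change in mmHg and the duration of the response in h. Groups were n = 4–6, reported as mean ± SD.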

[10] = tested on: Rattus norvegicus; test: Compound was evaluated for the antihypertensive activity against DBH in conscious spontaneously hypertensive rats at the 30 doses (mg/Kg ip) after 9 hr (MBP= mean arterial blood pressure); assay type: functional, Artery; how it was run: as §3
[11] = tested on: Rattus norvegicus; test: Compound was evaluated for the antihypertensive activity against DBH in conscious spontaneously hypertensive rats at the 30 doses (mg/Kg ip) after 30h.; assay type: functional; how it was run: as §1
[12] = tested on: Rattus norvegicus; test: Compound was evaluated for the antihypertensive activity against DBH in conscious spontaneously hypertensive rats at the 100 doses (mg/Kg ip) after 79h.; assay type: functional; how it was run: as §1
[13] = tested on: Rattus norvegicus; test: Compound was evaluated for the antihypertensive activity against DBH in conscious spontaneously hypertensive rats at the 100 doses (mg/Kg ip) after 2 hr.; assay type: functional; how it was run: as §1
[14] = tested on: Rattus norvegicus; test: Compound was evaluated for the antihypertensive activity against DBH in conscious spontaneously hypertensive rats at the 30 doses (mg/Kg ip) after 1h.; assay type: functional; how it was run: as §1
[15] = tested on: Rattus norvegicus; test: Compound was evaluated for the antihypertensive activity against DBH in conscious spontaneously hypertensive rats at the 100 doses (mg/Kg ip) after 3h.; assay type: functional; how it was run: as §1
[16] = tested on: Rattus norvegicus; test: Compound was evaluated for the antihypertensive activity against DBH in conscious spontaneously hypertensive rats at the 30 doses (mg/Kg ip) after 6h.; assay type: functional; how it was run: as §1

| k cat [2] | k cat/Ki [4] [M⁻¹ s⁻¹] | Ki [5] [µM] | SMILES | other results |
| --- | --- | --- | --- | --- |
| 0.124 -1/min | 59 | 35 | C=C(CN)c1cccs1 | Max MBP [1]: -36 mmHg; Max MBP [3]: -34 mmHg; Max MBP [6]: -19 mmHg |
| 0.00163 s⁻¹ | 0.733 | 2150 | C=C(CNC)c1cccs1 | Max MBP [7]: -23 mmHg; Max MBP [8]: -16 mmHg |
| 0.04 -1/min | 0.05 | 13000 | C=C(CN)c1ccccc1 | – |
| 0.13 -1/min | 5.28 | 410 | C=C(CN)c1ccco1 | Max MBP [11]: -26 mmHg; Max MBP [12]: -69 mmHg; Max MBP [6]: -10 mmHg |
| 0.147 -1/min | 4.28 | 570 | C=C(CN)c1ccsc1 | Max MBP [13]: -54 mmHg; Max MBP [14]: -18 mmHg |
| 0.077 -1/min | 5.57 | 230 | C=C(CN)c1ccoc1 | Max MBP [15]: -21 mmHg; Max MBP [16]: -20 mmHg |

| SMILES | k cat [2] | k cat/Ki [4] [M⁻¹ s⁻¹] | Ki [5] [µM] | other results |
| --- | --- | --- | --- | --- |
| NCC#Cc1ccccc1 | 0.07 -1/min | 55.5 | 21 | Max MBP [9]: -13 mmHg |
| C=C(c1cccs1)C(C)N (stereo unspecified) | 0.000967 s⁻¹ | 2.68 | 360 | Max MBP [10]: -16 mmHg |
| CC#Cc1ccccc1 | 0.06 -1/min | 0.1 | 20000 | – |
